We go through two compounds from ChEMBL document CHEMBL4251566 (Eur J Med Chem, 2018).

Molecules are shown by their SMILES.

Usually IC50 stands for the point on the concentration scale where inhibition reaches its midpoint. As a reminder, the inhibition is the relative decrease from the control value, in per cent.

In test [1] the target is T1, Tyrosine-protein kinase JAK3 (Homo sapiens, UniProt P52333).
T1 sequence (P52333 whole entry): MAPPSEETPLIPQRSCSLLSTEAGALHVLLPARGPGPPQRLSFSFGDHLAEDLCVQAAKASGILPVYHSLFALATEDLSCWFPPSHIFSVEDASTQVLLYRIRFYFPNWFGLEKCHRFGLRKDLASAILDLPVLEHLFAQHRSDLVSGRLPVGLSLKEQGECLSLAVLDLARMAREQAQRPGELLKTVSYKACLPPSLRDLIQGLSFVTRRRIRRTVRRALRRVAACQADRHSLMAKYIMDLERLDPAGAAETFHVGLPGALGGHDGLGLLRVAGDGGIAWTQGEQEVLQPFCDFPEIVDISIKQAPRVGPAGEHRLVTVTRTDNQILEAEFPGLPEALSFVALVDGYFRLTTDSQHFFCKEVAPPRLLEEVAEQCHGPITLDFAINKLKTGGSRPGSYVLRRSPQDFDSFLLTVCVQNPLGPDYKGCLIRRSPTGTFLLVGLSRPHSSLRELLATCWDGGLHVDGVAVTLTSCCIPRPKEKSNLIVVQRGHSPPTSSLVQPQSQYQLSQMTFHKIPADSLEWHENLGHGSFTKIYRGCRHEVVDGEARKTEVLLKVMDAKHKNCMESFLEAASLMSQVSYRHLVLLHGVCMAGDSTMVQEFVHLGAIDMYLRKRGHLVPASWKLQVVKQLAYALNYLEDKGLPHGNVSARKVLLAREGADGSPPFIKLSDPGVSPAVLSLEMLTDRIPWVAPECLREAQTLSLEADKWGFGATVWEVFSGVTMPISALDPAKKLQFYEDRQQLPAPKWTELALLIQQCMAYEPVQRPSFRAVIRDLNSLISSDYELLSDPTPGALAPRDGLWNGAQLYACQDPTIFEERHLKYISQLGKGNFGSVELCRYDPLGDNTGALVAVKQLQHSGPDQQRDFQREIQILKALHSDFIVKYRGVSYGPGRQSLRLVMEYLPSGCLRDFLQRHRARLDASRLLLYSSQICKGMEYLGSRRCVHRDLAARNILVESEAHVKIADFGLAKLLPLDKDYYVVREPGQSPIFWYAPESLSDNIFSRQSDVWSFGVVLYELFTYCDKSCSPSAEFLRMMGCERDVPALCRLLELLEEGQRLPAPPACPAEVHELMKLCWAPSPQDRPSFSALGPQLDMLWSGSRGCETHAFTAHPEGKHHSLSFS
Put plainly: Inhibition of recombinant N-terminal GST-tagged human JAK3 (781 to end residues) expressed in baculovirus infected Sf9 insect cells using Poly(4:1 Glu,Tyr) peptide substrate incubated for 60 mins by ADP-Glo luminescence assay. The gist of the method: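 ADP-Glo luminescent kinase assay. The kinase reaction ran 60 min at room temperature in 1× kinase buffer. ADP-Glo reagent was added to stop the reaction and deplete ATP, followed by 40 min at room temperature. Detection reagent then converted ADP to ATP for a luciferase readout, followed by 30 min at room temperature. Luminescence was integrated over 0.5–1 s, and IC50 came from curve fitting.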
A general note: ADP-Glo turns the ADP formed in a reaction into a luminescent signal.

Test [2] deals with Ramos. Put plainly: Induction of apoptosis in human Ramos cells assessed as early apoptotic cells at 5 uM after 72 hrs by Annexin V-FITC/propidium iodide staining based flow cytometry (reference value: 0.0%). It is filed as functional.
Test [3] deals with Ramos. Put plainly: Induction of apoptosis in human Ramos cells assessed as early apoptotic cells at 20 uM after 72 hrs by Annexin V-FITC/propidium iodide staining based flow cytometry (reference value: 0.0%). It is filed as functional.
Test [4] deals with Ramos. Put plainly: Induction of apoptosis in human Ramos cells assessed as total apoptosis rate at 20 uM after 72 hrs by Annexin V-FITC/propidium iodide staining based flow cytometry relative to control. For orientation: A flow cytometer gives signals particle by particle.
For test [5], the system named is Ramos. In words: Antiproliferative activity against human Ramos cells assessed as inhibition of cell viability at 20 uM after 72 hrs by CCK-8 assay. It is filed as functional. The gist of the method: (§1)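 CCK-8 viability assay. Cells were seeded at 3000/well in RPMI-1640 with 10% FBS at 37 °C, 5% CO2, for 4 h before treatment. Exposure was 72 h at five concentrations (1.25, 5, 10, 20, 40 µM), each in five replicates. Absorbance was read at 450 nm. IC50 came from dose-response curves, as the mean of at least three separate experiments.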
(Formazan colour is commonly taken as a measure of viable cells.)

In test [6] the test system is Ramos. In words: Antitumor activity against human Ramos cells xenografted in CB17/SCID mouse assessed as tumor growth inhibition at 60 mg/kg, po qd for 14 days. The format is functional. The following applies: 336 h, read-out: TGI. Summed up:
(§2)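 Female CB17/SCID mice, 5–6 weeks old and 20–25 g, received 3×10⁶ Ramos cells in 0.1 mL PBS subcutaneously in the right axilla. From day 3 after implantation, dosing was oral at 30 or 60 mg/kg for 14 days; vehicle controls got oral 25% PEG-400. Tumor volume was A×B²/2 from caliper diameters. Tumor weight was taken at sacrifice, and body weight was tracked. n = 5.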

Test [7] relates to Ramos. In words: Antiproliferative activity against human Ramos cells after 72 hrs by CCK-8 assay.
The subject of test [8] is Ramos. Put plainly: Induction of apoptosis in human Ramos cells assessed as viable cells at 20 uM after 72 hrs by Annexin V-FITC/propidium iodide staining based flow cytometry (reference value: 98.7%). The format is functional. The following applies: read-out: Activity.
For test [9], the system named is Ramos. Put plainly: Antitumor activity against human Ramos cells xenografted in CB17/SCID mouse assessed as tumor growth inhibition at 30 mg/kg, po qd for 14 days. The format is functional. The following applies: 336 h, read-out: TGI. Summed up:
as §2

The subject of test [10] is Ramos. Put plainly: Antitumor activity against human Ramos cells xenografted in po dosed CB17/SCID mouse assessed as reduction in tumor growth administered as qd for 14 days. The format is functional, organism-based. The gist of the method:
as §2

Test [11] has as its system Ramos. Put plainly: Induction of apoptosis in human Ramos cells assessed as late apoptotic cells at 10 uM after 72 hrs by Annexin V-FITC/propidium iodide staining based flow cytometry (reference value: 0.5%). It is filed as functional.
The test system of test [12] is Ramos. Put plainly: Induction of apoptosis in human Ramos cells assessed as early apoptotic cells at 10 uM after 72 hrs by Annexin V-FITC/propidium iodide staining based flow cytometry (reference value: 0.0%). The format is functional.
In test [13] the test system is Ramos. Put plainly: Induction of apoptosis in human Ramos cells assessed as viable cells at 5 uM after 72 hrs by Annexin V-FITC/propidium iodide staining based flow cytometry (reference value: 98.7%). As to conditions: read-out: Activity. It is filed as functional.
In test [14] the test system is Ramos. In words: Induction of apoptosis in human Ramos cells assessed as viable cells at 10 uM after 72 hrs by Annexin V-FITC/propidium iodide staining based flow cytometry (reference value: 98.7%). It is filed as functional. As to conditions: read-out: Activity.
For test [15], the system named is Ramos. In words: Antiproliferative activity against human Ramos cells at 1.25 to 40 uM by CCK-8 assay. As to conditions: TDE = time-dependent effect. It is filed as functional, cell-based. Summed up: as §1
The target of test [16] is T2, Tyrosine-protein kinase JAK3 (Homo sapiens) (UniProt P52333).
T2 sequence (whole entry): T1 sequence (P52333 whole entry)
In words: Inhibition of JAK3 in human NAMALWA cells assessed as reduction in STAT3 phosphorylation after 48 hrs by immunoblot analysis. The format is cell-based. Summed up:
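Namalwa cells were treated with 1, 5 or 10 µM for 48 h. Lysates were cleared at 14,000 g for 15 min at 4 °C, and 50 µg of protein was run on 8–12% SDS-PAGE and transferred to PVDF. Membranes were blocked in 5% milk for 2 h and incubated with primary antibody overnight at 4 °C. Detection was by ECL, with band IOD normalized to β-actin.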

For `C=CC(=O)Nc1cccc(Nc2nc(Nc3ccc(OCC(=O)N4CCOCC4)c(Cl)c3)ncc2Cl)c1`, the IC50 in [1] is 8.34 nM; in test [7], 2460 nM. The Activity is 54.8% in test [2]; 65.1% in test [3]; 79.5% in [4]; 10.9% in test [11]; 59% in test [12]; “Tde” in test [15]. Also, in [5], the inhibition at 20 µM worked out at 91%. Moreover, the inhibition in vivo at 60 mg/kg in test [6] worked out at 36.6%. In addition, the viability at 20 µM in test [8] was found to be 20.1%. In test [9], the inhibition in vivo at 30 mg/kg was found to be 24.4%. Further, the TGI entry in test [10] is “Dose-dependent effect”. Also, the viability at 5 µM in test [13] worked out at 37.2%. Moreover, the viability at 10 µM in test [14] stood at 29%. Also, the inhibition entry in [16] was “Dose-dependent effect”.

As for `C=CC(=O)Nc1cccc(Nc2nc(Nc3ccc(OCCCN4CCOCC4)cc3)ncc2Cl)c1`, the IC50 turned out to be 0.83 nM in test [1] and 4850 nM in test [7]. Moreover, the Activity in [2] is 50.8%; in [3], 61.6%; in test [4], 80.2%; in [11], 9.6%; in test [12] it was 67.6%; in [15], “Tde”. In [5], the inhibition at 20 µM is 91%. In addition, the inhibition in vivo at 60 mg/kg in test [6] stood at 47.5%. Also, the viability at 20 µM in [8] came out at 16.3%. Moreover, the inhibition in vivo at 30 mg/kg in test [9] amounted to 36.6%. Also, the TGI entry in [10] is “Dose-dependent effect”. Moreover, the viability at 5 µM in [13] came out at 34.4%. Besides, in test [14], the viability at 10 µM amounted to 20.1%. Also, the inhibition result in [16] was “Dose-dependent effect”.
